In ChEMBL document CHEMBL3085624, “Design, synthesis, and biological evaluation of novel investigational nonapeptide KISS1R agonists with testosterone-suppressive activity” (J Med Chem, 2013):
Non-standard residues stand in square brackets, D forms with d. Residues, ends and D or L forms follow the SMILES beside them. 2Nal = N[C@@H](Cc1ccc2ccccc2c1)C(=O)O; Arg(Me) = CNC(=N)NCCC[C@H](N)C(=O)O; d3Pal = N[C@H](Cc1cccnc1)C(=O)O; Cha = N[C@@H](CC1CCCCC1)C(=O)O; azaGly = NNC(=O)O

Tests used:
[1] = target: KiSS-1 receptor (Rattus norvegicus, UniProt Q924U1); experiment: Binding affinity to rat KISS1R
[2] = target: T1, KiSS-1 receptor (Homo sapiens, UniProt Q969F8); experiment: Binding affinity to human KISS1R expressed in CHO cell membranes
[3] = target: T1, KiSS-1 receptor; experiment: Agonist activity at recombinant human KISS1R expressed in CHO cells assessed as intracellular calcium mobilization incubated for 30 mins at 37 degC and 30 mins at room temperature by Fluo-4 NW staining-based FLIPR assay relative to Metastin (45 to 54); format: functional, cell-based
Outline: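 CHO cells stably expressing human KISS1R seeded at 15,000 cells/well, cultured 24 h, then loaded with Fluo-4 Direct in HBSS with 4 mM probenecid and 0.1% BSA (30 min 37 °C, 30 min room temperature). Compounds from 10 µM DMSO stocks diluted in sample buffer and added. Fluorescence read for 2 min at 2 s intervals. Peak counts give agonist activity. EC50 expressed as ratio to metastin(45-54).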

T1 sequence (Q969F8 whole entry): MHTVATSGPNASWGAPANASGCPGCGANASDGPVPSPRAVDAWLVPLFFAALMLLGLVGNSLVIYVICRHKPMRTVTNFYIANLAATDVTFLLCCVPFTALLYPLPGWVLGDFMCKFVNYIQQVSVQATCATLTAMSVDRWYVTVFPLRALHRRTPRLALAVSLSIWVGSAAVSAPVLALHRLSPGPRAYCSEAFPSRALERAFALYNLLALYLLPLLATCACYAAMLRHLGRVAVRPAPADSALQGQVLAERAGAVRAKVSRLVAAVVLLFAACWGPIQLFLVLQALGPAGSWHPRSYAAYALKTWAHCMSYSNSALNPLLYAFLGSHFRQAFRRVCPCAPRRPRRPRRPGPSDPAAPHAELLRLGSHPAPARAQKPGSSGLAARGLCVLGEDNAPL
Sequence of KiSS-1 receptor (Rattus norvegicus, UniProt Q924U1) (Q924U1 whole entry): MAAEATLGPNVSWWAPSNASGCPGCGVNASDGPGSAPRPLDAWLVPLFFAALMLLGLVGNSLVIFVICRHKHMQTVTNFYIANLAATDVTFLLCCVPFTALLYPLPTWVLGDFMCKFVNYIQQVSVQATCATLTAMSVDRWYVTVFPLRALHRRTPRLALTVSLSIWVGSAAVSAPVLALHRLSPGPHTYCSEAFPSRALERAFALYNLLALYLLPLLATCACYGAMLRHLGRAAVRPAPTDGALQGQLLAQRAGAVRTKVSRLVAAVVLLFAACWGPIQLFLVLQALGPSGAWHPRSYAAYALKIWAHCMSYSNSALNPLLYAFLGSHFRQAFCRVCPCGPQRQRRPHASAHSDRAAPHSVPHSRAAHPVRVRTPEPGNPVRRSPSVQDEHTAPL

SMILES	Ki [1]	Ki [2]	fold change (FC) [3]
CNC(=N)NCCC[C@H](NC(=O)[C@H](CC(C)C)NC(=O)NNC(=O)[C@H](Cc1ccccc1)NC(=O)[C@H](CO)NC(=O)[C@H](CC(N)=O)NC(=O)[C@H](Cc1c[nH]c2ccccc12)NC(=O)[C@@H](Cc1cnc[nH]1)NC(=O)[C@H](N)Cc1ccc(O)cc1)C(=O)N[C@@H](Cc1ccccc1)C(N)=O	0.043 nM	0.033 nM	6.2
CNC(=N)NCCC[C@H](NC(=O)[C@H](CC(C)C)NC(=O)NNC(=O)[C@H](Cc1ccccc1)NC(=O)[C@H](CO)NC(=O)[C@H](CC(N)=O)NC(=O)[C@H](Cc1c[nH]c2ccccc12)NC(=O)[C@H](CC(N)=O)NC(=O)[C@H](N)Cc1cccnc1)C(=O)N[C@@H](Cc1ccccc1)C(N)=O (H-[d3Pal]NWNSF[azaGly]L[Arg(Me)]F-NH2)	0.14 nM	0.12 nM	2.3
CNC(=N)NCCC[C@H](NC(=O)[C@H](CC(C)C)NC(=O)NNC(=O)[C@H](Cc1ccccc1)NC(=O)[C@H](CO)NC(=O)[C@H](CC(N)=O)NC(=O)[C@H](CC1CCCCC1)NC(=O)[C@@H](CC(N)=O)NC(=O)[C@H](N)Cc1cccnc1)C(=O)N[C@@H](Cc1ccccc1)C(N)=O (H-[d3Pal][dN][Cha]NSF[azaGly]L[Arg(Me)]F-NH2)	0.18 nM	0.2 nM	10
CNC(=N)NCCC[C@H](NC(=O)[C@H](CC(C)C)NC(=O)NNC(=O)[C@H](Cc1ccccc1)NC(=O)[C@H](CO)NC(=O)[C@H](CC(N)=O)NC(=O)[C@H](Cc1c[nH]c2ccccc12)NC(=O)[C@H](CC(N)=O)NC(=O)[C@@H](C)N)C(=O)N[C@@H](Cc1ccccc1)C(N)=O (H-[dA]NWNSF[azaGly]L[Arg(Me)]F-NH2)	0.52 nM	0.51 nM	4.9
CC[C@H](C)[C@H](NC(=O)[C@H](N)Cc1ccc(O)cc1)C(=O)N[C@@H](CC(N)=O)C(=O)N[C@@H](CO)C(=O)N[C@@H](Cc1ccccc1)C(=O)NNC(=O)N[C@@H](CC(C)C)C(=O)N[C@@H](CCCNC(=N)NC)C(=O)N[C@@H](Cc1ccccc1)C(N)=O (H-[dY]INSF[azaGly]L[Arg(Me)]F-NH2)	0.13 nM	0.12 nM	14
CNC(=N)NCCC[C@H](NC(=O)[C@H](CC(C)C)NC(=O)NNC(=O)[C@H](Cc1ccccc1)NC(=O)[C@H](CO)NC(=O)[C@H](CC(N)=O)NC(=O)[C@@H](NC(=O)[C@H](N)Cc1ccc(O)cc1)[C@@H](C)O)C(=O)N[C@@H](Cc1ccccc1)C(N)=O (H-[dY]TNSF[azaGly]L[Arg(Me)]F-NH2)	0.24 nM	0.2 nM	8.9
CNC(N)=NCCC[C@H](NC(=O)[C@H](CC(C)C)NC(=O)NNC(=O)[C@H](Cc1ccccc1)NC(=O)[C@H](CO)NC(=O)[C@H](CC(N)=O)NC(=O)[C@H](Cc1ccc2ccccc2c1)NC(=O)[C@H](N)Cc1ccc(O)cc1)C(=O)N[C@@H](Cc1ccccc1)C(N)=O (H-[dY][2Nal]NSF[azaGly]L[Arg(Me)]F-NH2)	0.051 nM	0.032 nM	
CNC(=N)NCCC[C@H](NC(=O)[C@H](CC(C)C)NC(=O)NNC(=O)[C@H](Cc1ccccc1)NC(=O)[C@H](CO)NC(=O)[C@H](CC(N)=O)NC(=O)[C@H](CC1CCCCC1)NC(=O)[C@@H](CC(N)=O)NC(=O)[C@H](N)Cc1ccc(O)cc1)C(=O)N[C@@H](Cc1ccccc1)C(N)=O (H-[dY][dN][Cha]NSF[azaGly]L[Arg(Me)]F-NH2)	0.076 nM	0.055 nM	17
CNC(=N)NCCC[C@H](NC(=O)[C@H](CC(C)C)NC(=O)NNC(=O)[C@H](Cc1ccccc1)NC(=O)[C@H](CO)NC(=O)[C@H](CC(N)=O)NC(=O)[C@@H](Cc1c[nH]c2ccccc12)NC(=O)[C@H](N)Cc1ccc(O)cc1)C(=O)N[C@@H](Cc1ccccc1)C(N)=O (H-[dY][dW]NSF[azaGly]L[Arg(Me)]F-NH2)	0.11 nM	0.065 nM	4.5
